Results from different studies.
Target: Serine/threonine-protein kinase ULK3 (ULK3, Homo sapiens, UniProt Q6PHR2)
One construct used (Q6PHR2 1-472): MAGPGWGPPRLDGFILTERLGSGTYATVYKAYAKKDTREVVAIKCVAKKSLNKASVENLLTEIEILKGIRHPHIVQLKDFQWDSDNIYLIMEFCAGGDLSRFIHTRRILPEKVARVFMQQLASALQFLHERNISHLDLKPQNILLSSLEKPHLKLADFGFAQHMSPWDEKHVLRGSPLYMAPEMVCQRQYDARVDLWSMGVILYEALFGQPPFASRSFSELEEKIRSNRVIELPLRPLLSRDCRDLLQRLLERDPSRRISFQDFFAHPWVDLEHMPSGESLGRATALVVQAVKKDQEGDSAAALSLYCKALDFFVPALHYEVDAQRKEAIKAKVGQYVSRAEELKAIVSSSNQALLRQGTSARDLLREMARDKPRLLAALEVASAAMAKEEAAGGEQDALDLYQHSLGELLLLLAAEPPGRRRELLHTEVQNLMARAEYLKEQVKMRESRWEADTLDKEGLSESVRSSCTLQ

SMILES	test	setting	remaining binding [%]
c1cncc(-c2cccc(Nc3nccc(NC4CCCCC4)n3)c2)c1	binding, competition with immobilised ligand	10 µM	44
O=C(NCc1ncc(C(F)(F)F)cc1Cl)c1ccc2c(c1)C1(CCS(=O)(=O)CC1)[C@@H](C1CC1)N2S(=O)(=O)c1ccc(F)cc1	cell-free assay, competition with immobilised ligand	1 µM	69
O=C(NCC1CCOCC1)c1n[nH]cc1NC(=O)c1c(F)cccc1F	binding, competition with immobilised ligand	1 µM	85
Cc1cc(-c2cc(C(F)(F)F)ccc2O[C@H]2C[C@@]2(CNS(=O)(=O)c2ccc([N+](=O)[O-])cc2)c2ccc(F)cc2F)[nH]n1	cell-free assay, competition with immobilised ligand	0.3 µM	9.8
CS(=O)(=O)N1CCCC(NC(=O)[C@H](CCC2CCCCC2)NC(=O)c2ccc(CNC(=O)c3cnc4ccccn34)cc2)C1 (some centres unmarked)	cell-free assay, competition with immobilised ligand	0.1 µM	100
O=C(NCCCN1CCOCC1)c1ccc(Nc2ncc(Cl)c(-c3ccc(Cl)s3)n2)cc1	binding, competition with immobilised ligand	1 µM	6.5
F[C@@H]1CCN(c2nccc(-c3cnn4ncccc34)n2)C1	binding	1 µM	100
CC(=O)Nc1c(C(C)=O)c(=O)n(C)c2nc(-c3ccc(Cl)cc3Cl)c(-c3ccc(Cl)cc3)cc12	cell-free assay, competition with immobilised ligand	1 µM	75
COc1cnc(Nc2cccc(S(N)(=O)=O)c2)nc1N1CCN(c2ccccc2)C(=O)C1	binding, competition with immobilised ligand	1 µM	45
O=C(c1ccc(Nc2nccc(-c3cc4ccccc4s3)n2)cc1)N1CCC(N2CCCC2)CC1	binding, competition with immobilised ligand	1 µM	0.4
CN(C)c1nccc(-c2cnc3ncccn23)n1	binding	1 µM	75
COc1cnc(Nc2cccc(S(N)(=O)=O)c2)nc1N1CCN(c2ccccc2)CC1	binding, competition with immobilised ligand	1 µM	79
CN(C)c1ncc(F)c(-c2cnn3ncccc23)n1	binding	1 µM	72
O=C(O)[C@H]1[C@H](Cn2nnc3ccccc3c2=O)CC[C@@H]1C(=O)c1ccc(OCCC2CCOCC2)cc1	cell-free assay, competition with immobilised ligand	1 µM	85
O=C(c1ccc(Nc2ncc(Cl)c(-c3cc4ccccc4s3)n2)cc1)N1CCC(N2CCCC2)CC1	binding, competition with immobilised ligand	1 µM	0.2
N[C@H]1CCN(c2nccc(-c3cnn4ncccc34)n2)C1	binding	1 µM	86
C[C@H](c1ccc(F)cc1)N(Cc1cccc(C(=O)O)c1)C(=O)c1cnc2ccccc2c1	cell-free assay, competition with immobilised ligand	1 µM	82
COc1ncc2cc3ccccc3nc2c1C#N	cell-free assay, competition with immobilised ligand	5 µM	91
CS(=O)(=O)NCC[C@H](NC(=O)c1cncc2c1cnn2-c1ccc(F)cc1)c1ccnc(S(C)(=O)=O)c1	cell-free assay, competition with immobilised ligand	1 µM	100
CN(c1nccc(-c2cnn3ncccc23)n1)C1CC1	binding	1 µM	100
